# Compound activity from PubChem BioAssay.
# Compounds with a hit are over-represented: about 3.1% of the library has one in this group of screens.
# PP1 counter – PP1-alpha (human) inhibition in PP5 counter-screen; P62136; purified PP1alpha, OMFP fluorescence; hit rate 0.9% among 320,000; inhibition, % at 6.7 µM; AID 2235;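 active means inhibition above the mean inhibition of all tested compounds plus 3 SD, computed separately for each screening campaign, cut at about 15% in these data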
# Fh CTSL1 inh – counter-screen for PFM18AAP inhibitors: inhibitors of F. hepatica cathepsin L1; recombinant F. hepatica cathepsin L1, Z-Leu-Arg-MCA fluorescence; inhibition, % at 5.96 µM; hit rate 0.49% among 300,000; AID 1906;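 active means inhibition above the mean of all tested compounds plus 3 SD, set per screening campaign, cut at about 17% in these data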;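 further: 0% = plate median of test compound wells and 100% = 1 µM Z-Phe-Ala-diazomethylketone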
# NadD block – inhibitors of Staphylococcus aureus NadD. inhibition, % at 20 µM. hit rate 0.78% among 360,000. purified NadD enzyme, colorimetric absorbance read-out; in the data active means inhibition above about 26%
# HCV core dimer – blocks dimerization of HCV core protein; TR-FRET GST/Flag-core106 dimerization, 1536-well; inhibition, % at 5 µM; hit rate 0.33% among 300,000; AID 1899;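 active means inhibition above the mean of all tested compounds plus 3 SD, set per screening campaign, cut at about 45% in these data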
#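 assay system = GST-tagged and Flag-tagged HCV core protein residues 1-106 | controls = unlabelled core106 and no-GST-core106 wells | incubation = compound-protein-antibody incubation 4 h at 22.5 °C | probe or stimulus = Eu donor and XL665 acceptor anti-tag antibodies | read-out = % inhibition based on acceptor/donor emission ratio | signal = TR-FRET 671 and 617 nm emission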
# Myeloid diff 2 – promotes myeloid progenitor differentiation. ER-HoxA9 myeloid progenitors, lysozyme-GFP differentiation, flow cytometry. calls only at 10 µM. hit rate 1% among 360,000. AID 624256;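 active means normalized GFP-positive differentiation at or above the plate's own cutoff, the solvent-only control mean plus 3 SD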;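 further: cells exposed to compound for four days before flow analysis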
# PP5 primary – inhibitors of human protein phosphatase 5 (PP5); inhibition, % at 6.7 µM; purified PP5c, OMFP substrate fluorescence; hit rate 0.18% among 320,000;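 active means inhibition above the campaign's mean inhibition across all tested compounds plus 3 SD, cut at about 9.5% in these data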;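 further: 0% = DMSO only and 100% = 100 µM cantharidin control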
# Target sequence (P53041 whole entry, looked up): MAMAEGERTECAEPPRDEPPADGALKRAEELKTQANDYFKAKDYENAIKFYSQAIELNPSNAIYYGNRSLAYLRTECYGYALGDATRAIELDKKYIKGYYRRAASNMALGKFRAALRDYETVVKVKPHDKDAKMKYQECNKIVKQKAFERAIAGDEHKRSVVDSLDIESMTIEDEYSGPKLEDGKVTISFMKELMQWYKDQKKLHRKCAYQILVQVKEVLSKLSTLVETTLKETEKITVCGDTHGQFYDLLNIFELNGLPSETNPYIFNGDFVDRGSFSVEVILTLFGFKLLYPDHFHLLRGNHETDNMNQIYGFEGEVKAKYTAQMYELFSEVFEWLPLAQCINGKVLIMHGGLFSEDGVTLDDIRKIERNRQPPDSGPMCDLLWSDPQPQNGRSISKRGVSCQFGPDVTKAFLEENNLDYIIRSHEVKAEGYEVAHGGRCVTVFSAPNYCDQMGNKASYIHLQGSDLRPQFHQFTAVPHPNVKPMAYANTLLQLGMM
# * = called active by the depositor; i = inactive; ? = inconclusive; · = not tested or not shown; + = active, no number.
SMILES,PP1 counter,Fh CTSL1 inh,NadD block,HCV core dimer,Myeloid diff 2,PP5 primary
Cc1ccc(Nc2nc(N)nc(CSc3nnnn3-c3ccccc3)n2)cc1,16*,2,7,1,i,-1
O=C1C(Cl)=C(N2CCCCC2)C(=O)C(Cl)=C1c1cnc(N2CCCCC2)s1,·,·,33*,·,i,·
CC(O)CN(CC(C)O)c1ccc2c(c1)Cc1cc([N+](=O)[O-])ccc1-2 (centres undefined),·,·,0,·,+,·
Cc1cccc([C@@H]2[C@@H]3C(=O)N(Cc4ccccc4)C(=O)[C@@H]3[C@]3(Cc4ccc(Cl)cc4)C(=O)N(c4cccc(Br)c4)C(=O)N23)c1,-3,0,22,31,+,0
Cc1cc(NC(=O)C(C)SCC(=O)Nc2nnc(CC(C)C)s2)no1 (centres undefined),-3,3,-5,-13,·,0
Cc1ccc(NC2=C/C(=N\S(=O)(=O)c3cccs3)c3ccccc3C2=O)c(C)c1,9,88*,6,52*,?,6
CCCOC(=O)/C(=C\C=C\c1ccco1)NC(=O)c1ccccc1,3,26*,9,28,i,0
Cc1nn(CCOc2ccccc2)c(=O)n1-c1ccc(F)cc1,-3,2,1,-1,i,3
CC(C)(C)OC(=O)NCCCCCc1nnc(SCc2ccccc2)o1,-3,-2,-4,3,i,3
CCOC(=O)c1c(C)[nH]c(C(=O)COC(=O)/C=C/c2ccc(OC(F)F)cc2)c1C,-2,-1,7,5,i,-2
CC(/C=N/Nc1nnc2c(n1)[nH]c1ccccc12)=C\c1ccco1,16*,-2,10,15,i,3
C=C(C)C(=O)Nc1ccc2c(c1)OCCOCCOCCO2,17*,1,5,27,i,-2
COc1ccc(-n2c(C)nnc2SCC(=O)NC2CC2)cc1,-1,-1,-2,-6,i,0
O=C(c1nn2c(C(F)(F)F)cc(-c3cccs3)nc2c1Br)N1CCCc2ccccc21,6,-1,16,-61,i,4
O=C(COC(=O)C1CC(=O)N(Cc2ccco2)C1)c1ccc(OC(=O)c2ccco2)cc1 (centres undefined),9,-45,36*,21,i,1
CCCCN(C(=O)C1CCN(C(=O)c2ccccc2C)CC1)c1c(N)n(CCCC)c(=O)[nH]c1=O,-2,-4,5,-3,+,1
COC(=O)/C=C/c1cnc[nH]1,0,-2,-7,10,i,2
O=C(N/N=C/c1c(O)ccc2ccccc12)c1ccc[n+](CCO)c1,2,20*,6,-26,i,3
COc1cccc(C(=O)Nc2ccncc2)c1OC,-4,-3,-1,-3,i,0
CC(=O)Nc1cc[n+](C(C)C(=O)c2ccc(Br)cc2)cc1 (centres undefined),-2,1,-2,5,+,-5
COc1ccc(-n2c(Cc3cccn3C)nnc2SCC(=O)Nc2ccccc2)cc1,-3,-4,3,8,i,0
O=C1C(Cl)=C(N2CCOCC2)C(=O)N1c1cccc(C(F)(F)F)c1,-2,23*,-2,-6,i,1
COc1ccc(C2Nc3cccc4cccc(c34)N2)cc1,0,-3,39*,-26,i,4
O=C(c1cc(COc2cccc(C(F)(F)F)c2)on1)N1C[C@H]2CC[C@H]1C2,-1,2,-1,2,i,3
Cc1cccc2cc(CN(Cc3ccco3)C(c3nnnn3CCc3ccccc3)C(C)C)c(=O)[nH]c12 (centres undefined),16*,5,9,13,i,4
SMILES,PP1 counter,Fh CTSL1 inh,NadD block,HCV core dimer,Myeloid diff 2,PP5 primary
COc1ccc(NC(=O)C2Cc3cc(S(=O)(=O)N4CCCCC4)ccc3N2C(C)=O)cc1Cl (centres undefined),-4,-6,7,12,i,1
c1ccc(Nc2nc(CSc3ncn[nH]3)cs2)cc1,-6,35*,-2,5,i,-1
CCN(CC)c1nc(N)c2c(N)nc3c(c2c1C#N)CC(c1ccccc1)O3 (centres undefined),1,2,4,-2,i,7
C=C(C)C(=O)Nc1cccc(C2=NOC3(C2)C[C@@H](C(N)=O)N(C(=O)c2cc([N+](=O)[O-])cc([N+](=O)[O-])c2)C3)c1 (some centres undefined),3,-3,2,-102,i,5
CCOC(=O)NCc1ccc2[nH]c(C)cc2c1,0,0,-1,-8,i,4
FC(F)(F)c1ccc(NC(=S)NC2CCCCC2)cc1,-3,5,-5,-4,+,3
COc1cccc(NC(=O)c2ccccc2Br)c1,-1,1,-3,1,i,-1
CCCC(C)(C)C(=O)N1CCC1(C)C(=O)Nc1ccc(OC)c(OC)c1 (centres undefined),·,·,-5,·,i,·
COc1cccc(C(O)c2ncc(-c3ccc(Cl)cc3)[nH]2)c1 (centres undefined),·,·,1,·,i,·
O=C(O)CN1C(=O)/C(=C\c2cn(-c3ccccc3)nc2-c2ccccc2)SC1=S,1,5,31*,16,·,-1
Cc1cccc(OCC(=O)Nc2ccc3c4c(cccc24)CC3)c1C,-3,2,-3,-3,i,1
Oc1c(Cl)cc(Cl)cc1/C=N/c1nc(-c2ccc(Cl)cc2)cs1,-5,-2,25*,-14,i,1
Cc1ccc(S(=O)(=O)CCC(=O)O)cc1C,-1,0,7,-7,+,-2
CCC(Oc1ccc2c(=O)c(-c3ccccc3OC)coc2c1)C(=O)OCc1ccccc1 (centres undefined),17*,2,-3,8,i,0
CN1C[C@@H]2[C@@H]3C(=O)N(C)C(=O)[C@@H]3[C@](C)(C1=O)N2C(=O)c1ccc(Br)cc1,·,·,0,·,i,·
Cc1ccc(NC(=O)c2cccc(NC(=O)/C=C/c3ccco3)c2)cc1C,3,0,15,19,i,6
CCCCCCCCNCCS(=O)(=O)NN1CCOCC1,·,·,1,·,i,·
COc1ccc(NC(=O)CN(C)C(=O)/C=C/c2cn(-c3ccccc3)nc2-c2ccc(F)cc2)cc1,-10,1,14,4,i,4
Cc1ccc(-c2csc3ncnc(Nc4ccc(C(=O)O)cc4)c23)cc1,4,0,11,17,i,3
O=C1C=CN(C2OC(CO)C(O)C2O)C(=O)C1 (centres undefined),·,·,0,·,+,·
Nc1ccc2c(c1)Cc1cc([N+](=O)[O-])ccc1-2,0,2,6,-12,i,4
CCN1CCN(CCCNC(=O)C2CCN(c3nnc(-n4cccc4)s3)CC2)CC1,2,-2,-6,-4,+,-3
c1ccc(-c2ccc(C(c3ccccc3)n3ccnc3)cc2)cc1 (centres undefined),16*,6,15,18,i,-1
COc1ccc(CCN2CC(C(=O)NCc3cn(C)nc3C)CCC2=O)cc1 (centres undefined),·,·,-2,·,i,·
